# High-throughput results (PubChem)
# T cruzi repl: inhibitors of intracellular T. cruzi growth, primary screen, luminescence, NIH3T3 host cells. T. cruzi beta-gal in NIH3T3, 90 h. inhibition, % (concentration not given with the values). hit rate 1.4% among 300,000. AID 1885, 2009;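 active = mean inhibition across valid replicates above about 55%, limit read from the data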;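 note: signal also drops with host cell toxicity which is not excluded here; 0% = plate median of DMSO wells and 100% = zero luminescence signal; higher percent means less beta-gal luminescence so fewer parasites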
#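 Assay system: NIH/3T3 host cells with β-galactosidase reporter T. cruzi; input: 5,000 host fibroblasts per well; compound: single 50 nL compound addition per well in DMSO; timing: ≥90 h infection period, 3 h prior cell attachment; measured by: GalScreen β-gal luminescence, detergent lysis, 60 min; evaluation: percent inhibition of parasite-derived β-gal signal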
# HSF1 inhib: HSF1 inhibitors in luciferase reporter cells, primary screen, cell-based, NIH3T3, luminescence; NIH3T3-HGL HSE-luciferase, MG132-induced, luminescence 8 h; stronger effect = lower value; activity change, negative = inhibition, % at 7.5 µM (by protocol); hit rate 0.77% among 300,000; AID 2098, 2009;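 active = more than half of replicate wells show activity change below -50%, luminescence cut by over half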;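 note: luciferase reports HSF-1 transcriptional activity via heat shock element; 0% = median of DMSO wells and -100% = zero luminescence signal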
# GPR7 antag: GPR7 receptor antagonists, primary screen, cell-based, fluorescence, single concentration; inhibition, % at 4.4 µM; Neuropeptides B/W receptor type 1 (Homo sapiens), P48145; hit rate 1.1% among 290,000; GPR7-expressing cells, fluorescence antagonist assay; in the data active = inhibition above about 16%, passing the limit was not always enough;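 note: cells stimulated with the agonist NPW; 0% = agonist with vehicle and 100% = vehicle without agonist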
# Target sequence (P48145 whole entry, looked up): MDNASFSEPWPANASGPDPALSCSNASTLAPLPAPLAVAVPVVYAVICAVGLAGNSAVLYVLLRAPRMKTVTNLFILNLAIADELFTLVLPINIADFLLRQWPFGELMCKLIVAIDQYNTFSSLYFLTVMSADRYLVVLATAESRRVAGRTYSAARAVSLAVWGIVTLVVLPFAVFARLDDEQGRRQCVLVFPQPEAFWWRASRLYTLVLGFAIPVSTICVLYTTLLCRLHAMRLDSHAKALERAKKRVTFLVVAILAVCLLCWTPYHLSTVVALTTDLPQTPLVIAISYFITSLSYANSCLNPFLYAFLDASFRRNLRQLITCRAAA
# HSF1 activator: HSF-1 activators, primary screen, NIH3T3-HGL cells, MG132 stress, luminescence, single point. hit rate 1.7% among 300,000. NIH3T3-HGL HSF-1 luciferase reporter, 8 h; 100% = twice DMSO control signal. activation, % at 9 µM;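 active = mean replicate activation of at least 50% with a set share of replicates each reaching 50%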;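 note: 0% = median of the neutral control wells and 100% = twice that signal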
# 697 NFkB inh: inhibitors of PMA/ionomycin-induced NF-kB reporter, 697 cells, primary screen, B-cell NF-kB inhibitor project, cell-based, luminescence, uHTS. 697 B-cell NF-kB luciferase reporter, 16 h. inhibition, % at 4 µM. hit rate 0.33% among 330,000. AID 435022, 2010; in the data active = inhibition above about 35%
# Jurkat NFkB inh: inhibitors of induced NF-kB luciferase reporter, primary screen, TCR NF-kB activation inhibitor project, cell-based, luminescence, uHTS. inhibition, % at 4 µM. hit rate 0.53% among 330,000. Jurkat, PMA/ionomycin-induced NF-kB luciferase reporter; in the data active = inhibition above about 50%
# 697 NFkB conf: PMA/ionomycin-induced NF-kB reporter inhibitors, 697 retest, confirmation, B-cell NF-kB inhibitor project, cell-based, luminescence, single concentration. shares compounds with 697 NFkB inh. 697 B-cell NF-kB luciferase, 16 h. inhibition, % at 4 µM. hit rate 35% among 2,000. AID 449746, 2010; in the data active = inhibition mostly above about 28%, no sharp cut-off; inactive = mostly below about 22%
# * marks the source's active call; other numbers are inactive results; i = inactive; / = no result given. Compounds with a hit are over-represented: about 4.8% of the library has one in this group of screens.
SMILES,T cruzi repl,HSF1 inhib,GPR7 antag,HSF1 activator,697 NFkB inh,Jurkat NFkB inh,697 NFkB conf
CC1CCCC(C)N1/N=C/c1ccc(C#N)cc1 (stereo not given),-12,0,-1,15,0,-2,/
CCn1cc(C(=O)O)c(=O)c2cnc(N3CCN(C(=S)NC(=O)c4ccc(Br)cc4)CC3)nc21,16,2,-5,1,84*,9,26*
O=C(Nc1nc2ccc(Cl)cc2s1)c1ccco1,-1,10,-1,27,-271,-67,-301
CCc1cc(C(=O)N2CCc3c([nH]c4ccccc34)C2c2ccc(OC)cc2F)no1 (stereo not given),6,10,-8,10,i,-2,-48
COc1cc(C(=O)Nc2cc(C)c(OCC(=O)N3CCOCC3)c(C)c2)cc(OC)c1OC,-6,3,-4,-9,36*,5,32*
CC(C)c1ccc(/C=C2\SC(=S)N(CCC(=O)NCCCn3ccnc3)C2=O)cc1,11,-2,-8,6,38*,-8,38*
c1ccc2sc(-c3ccc4c(c3)OCO4)nc2c1,/,/,-7,/,-361,-144,-242
Nc1ncnc(Oc2cccc(C(F)(F)F)c2)c1[N+](=O)[O-],-17,29,-3,46,16,-2,/
CCOc1ccccc1NC(C)C(=O)Nc1cc(C(F)(F)F)ccc1N1CCOCC1 (stereo not given),2,1,-10,-12,-1,3,/
O=C(c1cccc(S(=O)(=O)N2CCc3ccccc32)c1)N1CCN(c2ccccn2)CC1,21,4,-11,7,i,-60,i
COc1ccc(-c2cc(C(=O)N/N=C/c3sccc3C)c3ccccc3n2)c(OC)c1,-20,24,-2,42,-275,-23,-21
CCN(C(=O)CN1C(=O)NC(c2ccccc2)(c2ccc(C)c(C)c2)C1=O)C1CCCCC1 (stereo not given),/,/,/,/,44*,29,27*
COc1ccc(/C=C2/SC(=S)N(CCCC(=O)Nc3cccc(O)c3)C2=O)cc1,-3,-16,-6,-26,63*,8,71*
COc1ccc(NC(=O)c2ccc(-n3cnnn3)cc2)c([N+](=O)[O-])c1,1,-11,3,4,3,-7,/
CC(C)C[C@H]1CN=C(Nc2ccccc2)N1CCC(C)c1ccccc1 (stereo not given in full),/,/,/,/,-19,10,/
Cc1ccc(NC(=O)Cn2c(O)c(N=NC(N)=S)c3ccccc32)cc1,-20,-2,-3,10,40*,-8,-1
CC(C)c1ccc(NC(=O)CCNC(=O)Cn2cnc3ccccc3c2=O)cc1,-2,1,-9,20,6,-12,/
O=C(NNC(=O)C12CC3CC(CC(C3)C1)C2)c1cccc(O)c1,0,13,0,41,44*,7,45*
CSc1ccccc1OCc1cc(C(=O)N2CCc3c(Cl)cccc3C2)no1,23,7,-9,37,-1,12,/
c1csc(-c2ccc3ccccc3n2)c1,-11,22,-10,31,-48,-60,/
Cc1noc(C)c1COc1ccc(C(=O)OCC(=O)Nc2cccc(S(=O)(=O)N3CCOCC3)c2)cc1,-14,-9,-2,-29,39*,5,0
Nc1ccn(CC(=O)NCc2ccc3[nH]ccc3c2)c(=O)n1,/,/,/,/,13,-7,/
COc1ccc(-c2noc(CCC(=O)Nc3cccnc3)n2)cc1,0,-10,-8,-21,1,2,/
CC(=O)c1c(Cl)nc2cccc3c2c1-c1ccccc1C3=O,9,-6,-8,-7,-62,-8,/
O=[N+]([O-])c1ccccc1N/N=C/c1cccc(O)c1O,-24,2,-6,-9,i,-34,-190
COc1ccc(C(=O)c2coc3ccc(OC(C)=O)cc23)cc1,11,27,8,20,-279,-124,-312
OCc1nc2ccccc2n1CCOc1ccccc1,-6,-4,/,-9,10,4,/
